Compound activity from PubChem.
Calb biofilm kill – mixture kills Candida albicans biofilm cells | C. albicans biofilm persisters + clotrimazole, fluorescence viability; primary screen in compound mixtures of four per well | inhibition, % at 7.6 µM | 120,000 compounds, 0.02% hits | AID 1242;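 active means inhibition above 30.3% in the primary screen of four-compound pools, then above 30% when the compound was retested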;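 further: compounds exposed to preformed 24 h biofilms for 48 h; 0% = untreated biofilm control and 100% = clotrimazole plus chlorhexidine kill blank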
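Test system: C. albicans CAF4-2 wild-type biofilms; buffer or medium: RPMI/MOPS medium, pH 7.0; schedule: 24 h biofilm formation, then 48 h compound exposure, 37 °C; detection: Alamar Blue fluorescence; measure: percent inhibition of biofilm viability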
Hck Nef HTS – blocks Nef-activated human Hck kinase. Recombinant Hck-YEEI plus Nef, Z-Lyte FRET kinase assay. inhibition, % at 20 µM. 220,000 compounds, 0.68% hits. AID 463187;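 active means Hck-Nef kinase inhibition above about 50%, limit read from the data; inactive means inhibition below that limit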;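 further: 0% = DMSO with Hck plus Nef and 100% = Hck alone without Nef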
WT yeast gro inh – growth inhibition of WT yeast, mitochondrial fusion screen | mitochondrial fusion phenotypic screen, WT strain | 190,000 compounds, 2.1% hits | inhibition, % at 10 µM; in the data active means inhibition above about 58%; tested in S. cerevisiae
Arbovirus anti – arbovirus infection inhibition. arbovirus infection cell-based antiviral screen. inhibition, % at 10 µM. 200,000 compounds, 0.37% hits; in the data active means inhibition above about 30%
RAM inhibit – yeast RAM network inhibition | 190,000 compounds, 1.8% hits | AID 868 | S. cerevisiae dse1pr::URA3 reporter, 5-FOA growth OD615, 2 d; analog-sensitive cbk1-as2 kinase mutant strain | inhibition, % at 50 µM;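 active means inhibition above a set limit, 3 SD over mean compound inhibition, cut at about 8.4% in these data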;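 further: 0% = DMSO-only wells with no growth and 100% = 10 µM 1-NA-PP1 full growth; inhibition rescues growth on 5-FOA so higher OD means more RAM inhibition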
NCF1 inh – blocks human p47phox regulatory protein of NADPH oxidases. P14598. p47phox/p22phox peptide binding, fluorescence polarization, 2 h. inhibition, % at 24.7 µM. 220,000 compounds, 0.53% hits;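 active means inhibition above about 30%, limit read from the data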;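 further: 0% = p47phox with labelled peptide and 100% = labelled peptide alone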
Target sequence (P14598 whole entry, looked up): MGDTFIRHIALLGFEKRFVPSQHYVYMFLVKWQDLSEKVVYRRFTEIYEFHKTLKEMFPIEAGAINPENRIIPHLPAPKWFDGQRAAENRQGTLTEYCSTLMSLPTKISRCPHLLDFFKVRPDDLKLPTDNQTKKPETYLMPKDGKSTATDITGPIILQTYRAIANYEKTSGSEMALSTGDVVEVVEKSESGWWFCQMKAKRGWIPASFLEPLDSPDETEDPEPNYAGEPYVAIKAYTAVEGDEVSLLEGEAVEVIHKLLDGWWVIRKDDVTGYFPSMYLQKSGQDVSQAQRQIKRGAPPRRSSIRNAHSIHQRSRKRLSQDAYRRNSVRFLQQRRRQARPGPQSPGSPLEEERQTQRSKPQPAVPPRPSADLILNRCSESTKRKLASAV
Numbers without * were called inactive. Hits are enriched below; roughly 4.6% of the tested compounds scored in any of these assays.

How did Cc1ccc(NCC(=O)N/N=C/c2cc(O)ccc2[N+](=O)[O-])cc1 do in these assays?
Calb biofilm kill: 3.8; Hck Nef HTS: 15.1; WT yeast gro inh: -3.3; Arbovirus anti: 7.4; RAM inhibit: 1.3; NCF1 inh: -2.9

What do the screens show for `CC(NC(=O)CCCCCCN1C(=O)c2ccccc2C1=O)c1ccc2c(c1)CCCC2` (stereo not given)?
Calb biofilm kill: 10.6; Hck Nef HTS: 5.1; WT yeast gro inh: -14.0; Arbovirus anti: 0.4; RAM inhibit: 10.7*; NCF1 inh: -5.1

Results for O=C(COC(=O)C(Cc1ccccc1)NC(=O)c1ccccc1)c1ccccc1 (stereo not given) ?
Calb biofilm kill: 6.8; Hck Nef HTS: 2.8; WT yeast gro inh: -21.7; Arbovirus anti: -0.6; RAM inhibit: 6.3; NCF1 inh: -3.9

Results for NC(=S)N/N=C\c1c(OCc2ccccc2Cl)ccc2ccccc12 ?
Calb biofilm kill: 14.2; Hck Nef HTS: 0.3; WT yeast gro inh: 61.2*; Arbovirus anti: -5.7; RAM inhibit: 4.3; NCF1 inh: -0.2

What do the screens show for `COc1ccc2[nH]c3c(C)c4ccncc4c(C)c3c2c1`?
Calb biofilm kill: 17.0; Hck Nef HTS: -3.7; NCF1 inh: 91.8*

How did O=C(NC1CCCCC1)C(c1ccccn1)N(C(=O)c1csnn1)C1CCCCC1 (stereo not given) do in these assays?
Calb biofilm kill: 24.7; Hck Nef HTS: 13.6; WT yeast gro inh: 6.9; Arbovirus anti: -8.0; RAM inhibit: 1.4; NCF1 inh: 3.1

Results for COc1ccc(/C=C/C(=O)c2cc(Br)ccc2O)cc1OC ?
Calb biofilm kill: 14.3; Hck Nef HTS: -0.8; WT yeast gro inh: -24.7; Arbovirus anti: 3.1; RAM inhibit: 2.0; NCF1 inh: -7.1

Results for CCOC(=O)c1cnc2ccc(C)cc2c1Sc1ccccc1C(=O)OC ?
Hck Nef HTS: 1.4; WT yeast gro inh: 18.1; Arbovirus anti: -2.5; RAM inhibit: 0.3; NCF1 inh: -7.5

How did O=C(CN(c1cccc([N+](=O)[O-])c1)S(=O)(=O)c1ccccc1)N(Cc1ccccc1)Cc1ccccc1 do in these assays?
Calb biofilm kill: 14.7; Hck Nef HTS: -0.4; WT yeast gro inh: 12.8; Arbovirus anti: -4.8; RAM inhibit: 8.6*; NCF1 inh: -4.4

Results for C=CCn1c(SCC(=O)NCc2ccc3c(c2)OCO3)nnc1C1COc2ccccc2O1 (stereo not given) ?
Hck Nef HTS: 0.2; WT yeast gro inh: -8.8; Arbovirus anti: -9.1; RAM inhibit: 0.1; NCF1 inh: -10.2

Results for N=C1C=CC=C2C1=NC1(CCCCC1)N2O ?
Hck Nef HTS: 0.9; WT yeast gro inh: 15.2; Arbovirus anti: 8.1; RAM inhibit: 2.4; NCF1 inh: -16.8

Results for CCOC(=O)N1CCC(N2C(=O)c3ccccc3C2Nc2ccc(S(=O)(=O)N3CCOCC3)cc2)CC1 (stereo not given) ?
Calb biofilm kill: 13.2; Hck Nef HTS: 2.1; WT yeast gro inh: -1.2; Arbovirus anti: 1.6; RAM inhibit: 0.8; NCF1 inh: 4.3

How did CCn1c(C)cc(/C=C2/NC(=O)N(CC(=O)Nc3cccc(C)c3)C2=O)c1C do in these assays?
Calb biofilm kill: 19.7; Hck Nef HTS: 11.3; WT yeast gro inh: -3.7; Arbovirus anti: -11.3; RAM inhibit: 3.9; NCF1 inh: 58.6*

What do the screens show for `Cc1[nH]n(C(N)=S)c(=O)c1N=Nc1ccc(S(=O)(=O)N2CCCCCC2)cc1`?
Hck Nef HTS: 0.6; WT yeast gro inh: 67.5*; Arbovirus anti: -3.0; RAM inhibit: 2.4; NCF1 inh: -23.5

What do the screens show for `CCCN(Cc1ccccc1)C(=S)Nc1ccc(SC(F)F)cc1`?
Calb biofilm kill: 25.0; Hck Nef HTS: 25.8; WT yeast gro inh: 70.5*; Arbovirus anti: -11.4; RAM inhibit: 4.1; NCF1 inh: -10.1

What do the screens show for `O=C(Cn1cnc2scc(-c3cccc([N+](=O)[O-])c3)c2c1=O)NCc1ccco1`?
Calb biofilm kill: 17.1; Hck Nef HTS: 54.0*; WT yeast gro inh: 6.5; Arbovirus anti: -2.3; RAM inhibit: 4.7; NCF1 inh: -9.8

Results for S=C(NCc1ccccc1)N1CCn2cccc2C1c1cccnc1 (stereo not given) ?
Calb biofilm kill: 7.7; Hck Nef HTS: 19.5; WT yeast gro inh: -25.2; Arbovirus anti: 33.8*; RAM inhibit: 1.7; NCF1 inh: -6.5

Results for c1ccc(C(Cc2nc(-c3cccnc3)no2)c2ccccc2)cc1 ?
Hck Nef HTS: 2.6; WT yeast gro inh: 7.8; Arbovirus anti: 0.5; RAM inhibit: 2.8; NCF1 inh: 3.8

How did O=C(Nc1ccccc1)Nc1ncc([N+](=O)[O-])s1 do in these assays?
Calb biofilm kill: 15.9; Hck Nef HTS: 13.9; WT yeast gro inh: 69.7*; Arbovirus anti: 4.4; RAM inhibit: 3.3; NCF1 inh: -6.8

Results for CCC(C)n1c(SCc2ccc([N+](=O)[O-])cc2)nc2ccsc2c1=O (stereo not given) ?
Calb biofilm kill: 4.8; Hck Nef HTS: 2.6; WT yeast gro inh: 4.6; Arbovirus anti: 28.5; RAM inhibit: 9.6*; NCF1 inh: -2.0

What do the screens show for `Cc1cccc(Nc2ncnc3ccc(Br)cc23)c1`?
Calb biofilm kill: 12.2; Hck Nef HTS: 16.9; WT yeast gro inh: 34.6; Arbovirus anti: 13.7; RAM inhibit: 0.4; NCF1 inh: -12.6

How did CCS(=O)(=O)n1nc(-c2ccccc2)nc1NCc1ccco1 do in these assays?
Hck Nef HTS: 4.8; WT yeast gro inh: 9.4; Arbovirus anti: 10.5; RAM inhibit: -0.4; NCF1 inh: -9.3

How did Cc1noc(/C=C/c2cccs2)c1S(=O)(=O)N1CCC(C(=O)NCCCN2CCCC(C)C2)CC1 (stereo not given) do in these assays?
Calb biofilm kill: 6.7; Hck Nef HTS: 2.6; WT yeast gro inh: -5.3; Arbovirus anti: -10.9; RAM inhibit: 0.3; NCF1 inh: -15.8

Results for COc1cccc(C2C3=C(N=c4s/c(=C\c5cccc(O)c5)c(=O)n42)c2ccccc2CC3)c1OC (stereo not given) ?
Calb biofilm kill: 21.5; Hck Nef HTS: 1.0; WT yeast gro inh: 32.2; Arbovirus anti: -27.0; RAM inhibit: 7.7; NCF1 inh: -18.7

What do the screens show for `Cc1[nH]n(C(N)=S)c(=O)c1N=Nc1ccc2ccccc2c1`?
Calb biofilm kill: 7.2; Hck Nef HTS: 29.8; WT yeast gro inh: 65.9*; Arbovirus anti: -5.8; RAM inhibit: 1.1; NCF1 inh: -11.8

What do the screens show for `N#Cc1c(N2C(=O)Nc3ccccc3N2O)sc2c1CCCCCC2`?
Calb biofilm kill: -19.0; Hck Nef HTS: 4.8; WT yeast gro inh: -3.3; Arbovirus anti: 35.0*; RAM inhibit: 2.9; NCF1 inh: 1.8

Results for NC(=O)Cc1c[nH]c2cccc(O)c12 ?
Calb biofilm kill: 11.3; Hck Nef HTS: 2.7; WT yeast gro inh: -25.0; Arbovirus anti: 8.2; RAM inhibit: 0.6; NCF1 inh: -13.2

Results for CCCCn1c(SCC(=O)Nc2cc(C)[nH]n2)nc2ccsc2c1=O ?
Hck Nef HTS: 1.4; WT yeast gro inh: 2.1; Arbovirus anti: -5.7; RAM inhibit: 6.7; NCF1 inh: -7.0

Results for C=CCC1(/C=N/O)CCOC(C)(C)C1 (stereo not given) ?
Calb biofilm kill: 9.4; Hck Nef HTS: 21.8; NCF1 inh: 63.6*
